The target in assay [1] is Tyrosine-protein kinase JAK1 (Homo sapiens) (UniProt P23458). Kind of assay: Binding affinity to JAK1 (unknown origin) assessed as change in melting temperature at 10 uM incubated for 10 mins using SYPRO orange dye by RT-PCR-based fluorescence assay. Summed up: (§1)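 Recombinant kinase domain at 2 μM in 10 mM HEPES pH 7.5, 500 mM NaCl, mixed with 10 μM inhibitor for 10 min at room temperature; SYPRO orange added at 1:1000; temperature-dependent unfolding fluorescence read on a real-time PCR instrument; Tm shift derived by a previously described method.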

Assay [2] deals with Activin receptor type-1-like (Homo sapiens) (UniProt P37023). In words: Binding affinity to ACVRL1 (unknown origin) assessed as change in melting temperature at 10 uM incubated for 10 mins using SYPRO orange dye by RT-PCR-based fluorescence assay. Summed up:
as §1

The target in assay [3] is Activin receptor type-1B (Homo sapiens) (UniProt P36896). Kind of assay: Binding affinity to ACVR1B (unknown origin) assessed as change in melting temperature at 10 uM incubated for 10 mins using SYPRO orange dye by RT-PCR-based fluorescence assay. In outline: as §1
Assay [4] concerns the target TGF-beta receptor type-1 (Homo sapiens) (UniProt P36897). In words: Binding affinity to TGFBR1 (unknown origin) assessed as change in melting temperature at 10 uM incubated for 10 mins using SYPRO orange dye by RT-PCR-based fluorescence assay. Summed up:
as §1

Assay [5] addresses Bone morphogenetic protein receptor type-1B (Homo sapiens) (UniProt O00238). Kind of assay: Binding affinity to BMPR1B (unknown origin) assessed as change in melting temperature at 10 uM incubated for 10 mins using SYPRO orange dye by RT-PCR-based fluorescence assay. In outline:
as §1

The target in assay [6] is Bone morphogenetic protein receptor type-2 (Homo sapiens) (UniProt Q13873). Kind of assay: Binding affinity to BMPR2 (unknown origin) assessed as change in melting temperature at 10 uM incubated for 10 mins using SYPRO orange dye by RT-PCR-based fluorescence assay. Summed up:
as §1

The target in assay [7] is Activin receptor type-2B (Homo sapiens) (UniProt Q13705). In words: Binding affinity to ACTR2B (unknown origin) assessed as change in melting temperature at 10 uM incubated for 10 mins using SYPRO orange dye by RT-PCR-based fluorescence assay. Summed up:
as §1

The target of assay [8] is T1, Serine/threonine-protein kinase haspin (Homo sapiens) (UniProt Q8TF76).
T1 sequence (whole entry): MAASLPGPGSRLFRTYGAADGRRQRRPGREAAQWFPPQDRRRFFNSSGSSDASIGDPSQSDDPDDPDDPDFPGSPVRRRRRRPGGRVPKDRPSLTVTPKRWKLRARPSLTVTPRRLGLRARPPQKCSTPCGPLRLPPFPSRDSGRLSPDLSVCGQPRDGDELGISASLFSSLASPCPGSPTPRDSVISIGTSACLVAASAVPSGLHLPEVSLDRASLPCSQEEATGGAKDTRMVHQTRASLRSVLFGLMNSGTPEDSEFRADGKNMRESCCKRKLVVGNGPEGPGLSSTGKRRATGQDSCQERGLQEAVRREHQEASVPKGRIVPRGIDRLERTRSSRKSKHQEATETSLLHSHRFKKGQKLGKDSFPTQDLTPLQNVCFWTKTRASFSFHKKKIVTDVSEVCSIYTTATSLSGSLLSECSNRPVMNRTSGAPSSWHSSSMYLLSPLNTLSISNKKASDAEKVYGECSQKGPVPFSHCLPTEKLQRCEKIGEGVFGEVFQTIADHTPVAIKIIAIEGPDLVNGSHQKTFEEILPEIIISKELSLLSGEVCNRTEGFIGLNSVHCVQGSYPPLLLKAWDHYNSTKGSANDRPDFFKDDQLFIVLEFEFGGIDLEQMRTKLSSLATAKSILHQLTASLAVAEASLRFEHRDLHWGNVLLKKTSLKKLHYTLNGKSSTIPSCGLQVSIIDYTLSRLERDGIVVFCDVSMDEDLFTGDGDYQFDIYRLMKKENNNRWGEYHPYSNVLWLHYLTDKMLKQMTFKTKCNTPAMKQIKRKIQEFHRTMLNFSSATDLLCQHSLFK
Kind of assay: Binding affinity to haspin (unknown origin) assessed as change in melting temperature at 10 uM incubated for 10 mins using SYPRO orange dye by RT-PCR-based fluorescence assay. In outline:
as §1

Assay [9] concerns the target AP2-associated protein kinase 1 (Homo sapiens) (UniProt Q2M2I8). Kind of assay: Binding affinity to AAK1 (unknown origin) assessed as change in melting temperature at 10 uM incubated for 10 mins using SYPRO orange dye by RT-PCR-based fluorescence assay. In outline: as §1
In assay [10] the target is Cyclin-G-associated kinase (Homo sapiens) (UniProt O14976). Kind of assay: Binding affinity to GAK (unknown origin) assessed as change in melting temperature at 10 uM incubated for 10 mins using SYPRO orange dye by RT-PCR-based fluorescence assay. In outline:
as §1

Assay [11] deals with Serine/threonine-protein kinase pim-1 (Homo sapiens) (UniProt P11309). Kind of assay: Binding affinity to PIM1 (unknown origin) assessed as change in melting temperature at 10 uM incubated for 10 mins using SYPRO orange dye by RT-PCR-based fluorescence assay.
Assay [12] deals with Serine/threonine-protein kinase pim-3 (Homo sapiens) (UniProt Q86V86). In words: Binding affinity to PIM3 (unknown origin) assessed as change in melting temperature at 10 uM incubated for 10 mins using SYPRO orange dye by RT-PCR-based fluorescence assay. In outline:
as §1

Assay [13] deals with Receptor-interacting serine/threonine-protein kinase 2 (Homo sapiens) (UniProt O43353). Kind of assay: Binding affinity to RIPK2 (unknown origin) assessed as change in melting temperature at 10 uM incubated for 10 mins using SYPRO orange dye by RT-PCR-based fluorescence assay. Summed up: as §1
In assay [14] the target is Glycogen synthase kinase-3 beta (Homo sapiens) (UniProt P49841). In words: Binding affinity to GSK3B (unknown origin) assessed as change in melting temperature at 10 uM incubated for 10 mins using SYPRO orange dye by RT-PCR-based fluorescence assay. In outline: as §1
The target in assay [15] is Serine/threonine-protein kinase 17B (Homo sapiens) (UniProt O94768). In words: Binding affinity to DRAK2 (unknown origin) assessed as change in melting temperature at 10 uM incubated for 10 mins using SYPRO orange dye by RT-PCR-based fluorescence assay. In outline: as §1
The target in assay [16] is Casein kinase I isoform epsilon (Homo sapiens) (UniProt P49674). Kind of assay: Binding affinity to CSNK1E (unknown origin) assessed as change in melting temperature at 10 uM incubated for 10 mins using SYPRO orange dye by RT-PCR-based fluorescence assay. In outline:
as §1

Assay [17] has as its target Dual specificity protein kinase CLK4 (Homo sapiens, UniProt Q9HAZ1). The conditions noted are these: dose 10.0 µM, time 10.0 min.
Assay [18] addresses Dual specificity protein kinase CLK1 (Homo sapiens, UniProt P49759). The conditions noted are these: dose 10.0 µM, time 10.0 min.
For assay [19], the target named is Dual specificity protein kinase CLK2 (Homo sapiens) (UniProt P49760). The conditions noted are these: dose 10.0 µM, time 10.0 min.
Assay [20] concerns the target Ribosomal protein S6 kinase alpha-1 (Homo sapiens) (UniProt Q15418). In words: Binding affinity to RSK1B (unknown origin) assessed as change in melting temperature at 10 uM incubated for 10 mins using SYPRO orange dye by RT-PCR-based fluorescence assay.

Chain of Bone morphogenetic protein receptor type-1B (Homo sapiens) (O00238 whole entry): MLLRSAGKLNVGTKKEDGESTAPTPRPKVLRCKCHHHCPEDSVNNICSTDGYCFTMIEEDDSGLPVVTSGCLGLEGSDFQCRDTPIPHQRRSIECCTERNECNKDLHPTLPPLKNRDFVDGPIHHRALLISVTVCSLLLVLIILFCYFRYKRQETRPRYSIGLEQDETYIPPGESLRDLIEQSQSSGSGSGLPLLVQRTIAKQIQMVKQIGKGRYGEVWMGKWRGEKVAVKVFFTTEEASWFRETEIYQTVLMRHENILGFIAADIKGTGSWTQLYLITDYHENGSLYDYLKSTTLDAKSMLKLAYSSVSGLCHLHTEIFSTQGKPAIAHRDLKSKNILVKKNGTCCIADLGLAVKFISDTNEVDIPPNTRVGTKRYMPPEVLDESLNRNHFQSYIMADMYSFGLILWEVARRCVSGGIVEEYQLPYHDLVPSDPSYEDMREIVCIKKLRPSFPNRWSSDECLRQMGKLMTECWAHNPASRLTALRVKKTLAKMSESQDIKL
Chain of Activin receptor type-2B (Homo sapiens) (Q13705 whole entry): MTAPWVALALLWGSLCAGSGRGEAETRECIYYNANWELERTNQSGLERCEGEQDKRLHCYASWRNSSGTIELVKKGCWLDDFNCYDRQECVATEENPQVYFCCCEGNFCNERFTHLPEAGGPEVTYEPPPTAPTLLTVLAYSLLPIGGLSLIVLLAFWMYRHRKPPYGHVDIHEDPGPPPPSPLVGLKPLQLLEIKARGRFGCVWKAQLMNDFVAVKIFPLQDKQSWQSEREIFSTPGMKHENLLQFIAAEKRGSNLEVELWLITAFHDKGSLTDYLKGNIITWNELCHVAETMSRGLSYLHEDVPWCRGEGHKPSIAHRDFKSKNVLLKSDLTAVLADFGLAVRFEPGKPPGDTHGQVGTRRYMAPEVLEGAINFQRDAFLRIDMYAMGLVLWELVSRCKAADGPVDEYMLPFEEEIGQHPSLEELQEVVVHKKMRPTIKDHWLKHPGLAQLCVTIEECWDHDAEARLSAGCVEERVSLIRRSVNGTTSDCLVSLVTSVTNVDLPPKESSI
Chain of Ribosomal protein S6 kinase alpha-1 (Homo sapiens) (Q15418 whole entry, looked up): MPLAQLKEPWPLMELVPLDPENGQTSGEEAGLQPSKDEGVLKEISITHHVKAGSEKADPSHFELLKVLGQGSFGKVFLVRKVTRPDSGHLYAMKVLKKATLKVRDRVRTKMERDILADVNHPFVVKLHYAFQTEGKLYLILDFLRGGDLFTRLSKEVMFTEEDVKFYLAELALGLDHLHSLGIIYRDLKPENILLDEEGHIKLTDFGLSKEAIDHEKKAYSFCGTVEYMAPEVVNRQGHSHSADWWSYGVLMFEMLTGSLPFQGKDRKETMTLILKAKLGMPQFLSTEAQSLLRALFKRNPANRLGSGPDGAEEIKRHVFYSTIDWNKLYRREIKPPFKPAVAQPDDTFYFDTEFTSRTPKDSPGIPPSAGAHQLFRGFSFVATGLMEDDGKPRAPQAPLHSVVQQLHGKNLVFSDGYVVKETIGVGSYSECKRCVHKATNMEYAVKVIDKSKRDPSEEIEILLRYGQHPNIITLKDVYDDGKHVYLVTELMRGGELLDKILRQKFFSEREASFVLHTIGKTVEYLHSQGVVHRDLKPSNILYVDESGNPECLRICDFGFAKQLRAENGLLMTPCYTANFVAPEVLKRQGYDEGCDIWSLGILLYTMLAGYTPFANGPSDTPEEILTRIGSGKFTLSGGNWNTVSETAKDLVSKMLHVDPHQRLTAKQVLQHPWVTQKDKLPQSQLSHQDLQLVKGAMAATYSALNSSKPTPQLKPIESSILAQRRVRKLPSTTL
Chain of Serine/threonine-protein kinase 17B (Homo sapiens) (O94768 whole entry, canonical isoform): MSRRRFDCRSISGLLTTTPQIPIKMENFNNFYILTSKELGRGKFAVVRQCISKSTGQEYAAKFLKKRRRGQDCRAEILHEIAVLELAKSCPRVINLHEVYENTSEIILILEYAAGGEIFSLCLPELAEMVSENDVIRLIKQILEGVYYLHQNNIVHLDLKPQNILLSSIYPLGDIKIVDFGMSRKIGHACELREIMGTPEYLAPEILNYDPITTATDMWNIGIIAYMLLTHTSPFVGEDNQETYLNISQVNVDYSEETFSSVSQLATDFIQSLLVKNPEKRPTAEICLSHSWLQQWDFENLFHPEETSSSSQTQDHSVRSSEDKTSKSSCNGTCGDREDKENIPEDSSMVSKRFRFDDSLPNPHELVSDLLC
Chain of Dual specificity protein kinase CLK4 (Q9HAZ1 whole entry, looked up): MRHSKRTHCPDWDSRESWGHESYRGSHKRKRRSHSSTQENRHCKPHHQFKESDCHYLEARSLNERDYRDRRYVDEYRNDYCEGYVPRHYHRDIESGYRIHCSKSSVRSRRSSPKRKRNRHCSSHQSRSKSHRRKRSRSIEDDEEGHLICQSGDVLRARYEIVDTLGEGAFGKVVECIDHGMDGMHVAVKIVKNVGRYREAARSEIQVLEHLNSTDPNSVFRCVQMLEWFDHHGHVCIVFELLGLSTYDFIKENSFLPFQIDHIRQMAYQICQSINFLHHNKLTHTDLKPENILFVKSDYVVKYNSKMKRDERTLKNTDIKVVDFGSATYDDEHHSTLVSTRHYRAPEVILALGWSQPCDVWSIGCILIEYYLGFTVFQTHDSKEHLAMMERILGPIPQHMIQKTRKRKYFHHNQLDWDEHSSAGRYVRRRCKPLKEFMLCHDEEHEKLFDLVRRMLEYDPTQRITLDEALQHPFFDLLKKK
Chain of Serine/threonine-protein kinase pim-1 (Homo sapiens) (P11309 whole entry, looked up): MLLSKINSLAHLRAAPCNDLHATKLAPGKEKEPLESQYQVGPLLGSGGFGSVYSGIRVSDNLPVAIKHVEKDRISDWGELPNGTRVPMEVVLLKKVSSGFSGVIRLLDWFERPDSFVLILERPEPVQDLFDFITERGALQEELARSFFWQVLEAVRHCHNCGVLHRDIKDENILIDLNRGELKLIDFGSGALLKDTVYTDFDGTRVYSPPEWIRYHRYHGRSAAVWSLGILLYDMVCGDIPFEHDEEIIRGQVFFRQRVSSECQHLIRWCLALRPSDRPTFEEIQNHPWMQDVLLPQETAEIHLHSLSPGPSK
Chain of AP2-associated protein kinase 1 (Homo sapiens) (Q2M2I8 whole entry, looked up): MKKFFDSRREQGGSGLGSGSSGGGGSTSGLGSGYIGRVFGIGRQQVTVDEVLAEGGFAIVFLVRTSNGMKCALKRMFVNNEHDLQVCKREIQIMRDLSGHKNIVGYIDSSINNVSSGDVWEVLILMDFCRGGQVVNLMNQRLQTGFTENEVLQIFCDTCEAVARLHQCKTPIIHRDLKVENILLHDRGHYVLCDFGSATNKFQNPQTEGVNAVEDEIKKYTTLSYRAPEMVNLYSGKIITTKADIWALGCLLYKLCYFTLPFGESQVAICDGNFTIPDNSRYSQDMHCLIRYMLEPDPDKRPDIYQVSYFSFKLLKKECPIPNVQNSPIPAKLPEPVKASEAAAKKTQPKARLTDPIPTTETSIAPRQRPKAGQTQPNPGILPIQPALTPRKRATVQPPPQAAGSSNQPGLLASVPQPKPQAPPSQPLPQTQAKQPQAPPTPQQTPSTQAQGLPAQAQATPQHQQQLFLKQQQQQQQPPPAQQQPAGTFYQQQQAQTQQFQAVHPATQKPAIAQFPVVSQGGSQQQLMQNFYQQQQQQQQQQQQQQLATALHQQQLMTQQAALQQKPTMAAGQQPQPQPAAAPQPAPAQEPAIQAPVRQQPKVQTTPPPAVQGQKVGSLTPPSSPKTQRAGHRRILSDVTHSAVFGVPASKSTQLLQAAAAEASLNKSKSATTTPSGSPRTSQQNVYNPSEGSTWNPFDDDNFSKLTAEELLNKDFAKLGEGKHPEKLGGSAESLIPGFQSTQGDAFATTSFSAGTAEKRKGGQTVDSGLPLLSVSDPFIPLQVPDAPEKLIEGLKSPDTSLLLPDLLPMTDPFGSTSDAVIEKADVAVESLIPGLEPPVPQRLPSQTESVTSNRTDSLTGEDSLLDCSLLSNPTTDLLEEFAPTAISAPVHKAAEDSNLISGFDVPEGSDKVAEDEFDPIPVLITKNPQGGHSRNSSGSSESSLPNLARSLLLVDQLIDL
Chain of Dual specificity protein kinase CLK2 (Homo sapiens) (P49760 whole entry, looked up): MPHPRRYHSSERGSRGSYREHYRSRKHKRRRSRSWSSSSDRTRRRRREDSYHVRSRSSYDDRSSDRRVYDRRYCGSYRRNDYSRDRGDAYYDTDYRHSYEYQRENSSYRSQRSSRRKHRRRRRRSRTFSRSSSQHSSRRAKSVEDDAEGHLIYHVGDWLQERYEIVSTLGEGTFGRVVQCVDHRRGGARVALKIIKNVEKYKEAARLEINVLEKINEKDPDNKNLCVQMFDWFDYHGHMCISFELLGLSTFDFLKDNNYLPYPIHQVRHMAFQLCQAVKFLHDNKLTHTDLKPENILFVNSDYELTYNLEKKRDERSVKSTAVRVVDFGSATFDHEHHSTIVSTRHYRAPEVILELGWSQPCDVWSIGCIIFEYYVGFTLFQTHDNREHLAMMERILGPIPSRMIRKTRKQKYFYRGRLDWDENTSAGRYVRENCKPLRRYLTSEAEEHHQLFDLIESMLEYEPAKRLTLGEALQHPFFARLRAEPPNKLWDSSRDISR
Chain of Casein kinase I isoform epsilon (Homo sapiens) (P49674 whole entry, looked up, canonical isoform): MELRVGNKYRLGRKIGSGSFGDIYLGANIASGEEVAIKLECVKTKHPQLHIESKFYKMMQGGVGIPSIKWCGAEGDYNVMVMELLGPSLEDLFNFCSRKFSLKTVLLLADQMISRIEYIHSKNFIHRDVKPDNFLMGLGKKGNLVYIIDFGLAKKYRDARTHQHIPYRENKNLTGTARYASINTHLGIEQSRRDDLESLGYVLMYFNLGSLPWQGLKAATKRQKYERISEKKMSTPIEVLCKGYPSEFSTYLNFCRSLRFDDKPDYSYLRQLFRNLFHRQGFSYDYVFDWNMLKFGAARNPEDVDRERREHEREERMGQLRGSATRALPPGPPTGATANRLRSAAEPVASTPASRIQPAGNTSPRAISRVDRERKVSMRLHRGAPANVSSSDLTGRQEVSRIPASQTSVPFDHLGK

The ΔTm is the shift of the melting midpoint relative to a reference. As for `CC(=O)c1cccc(-c2cnc3ccc(NCC4CC4)nn23)c1`, the ΔTm in [1], in assay [2], in assay [3], in [4], in assay [5] and in assay [6] was > 6 °C throughout. Further, the shift in melting temperature (ΔTm) in [7], in assay [8], in assay [9], in assay [10], in assay [11] and in [12] was > 6 °C in each case. In addition, the ΔTm is > 4 °C in [13]; > 4 °C in assay [14]; > 4 °C in assay [15]; > 4 °C in assay [16]; > 6 °C in assay [17]; > 4 °C in [18]. Moreover, the ΔTm in [19] and in assay [20] was > 4 °C throughout.

The values are drawn from ChEMBL document CHEMBL4725345, “DFG-1 Residue Controls Inhibitor Binding Mode and Affinity, Providing a Basis for Rational Design of Kinase Inhibitor Selectivity” (J Med Chem, 2020).
